Data published in paper PMC6120730 (ACS Omega, 2018).
≈ marks a conversion by molar mass, not a printed value. Like-named read-outs stand apart in the source and are kept apart here.

Legend:
[1] = mouse, oral, 10 mg/kg, plasma concentrations; cited from earlier work
[2] = mouse liver microsomes, previously reported, cited from earlier work; for predicted Eh (M): predicted hepatic extraction ratio
[3] = previously reported; cited from earlier work
[4] = human liver microsomes; previously reported; cited from earlier work
[5] = pH 7.4; previously reported; cited from earlier work
[6] = In vitro metabolism in mouse liver microsomes; format: in vitro ADME; settings: for predicted Eh (M): predicted hepatic extraction ratio, mouse liver microsomes
Outline: (§1)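 Liver microsomes at 0.4 or 0.5 mg/mL protein were incubated at 37 °C with 0.5 or 1 μM test compound. Remaining compound in the supernatant was quantified by LC–MS at time points over 0–60 min. In vitro CLint and predicted hepatic extraction ratio were calculated from the depletion data.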

[7] = In vitro metabolism in human liver microsomes; format: in vitro ADME; settings: for microsomal CLint: human, liver microsomes; for predicted Eh (H): predicted hepatic extraction ratio, human liver microsomes
Outline: as §1

[8] = system: P. falciparum 3D7 parasites; experiment: P. falciparum 3D7 growth assay; format: cell-based; settings: Pf3D7 EC50 relative to 1
[9] = Kinetic aqueous solubility by nephelometry, pH 6.5; format: physicochemical; settings: phosphate buffer, pH 6.5, aqueous buffer, kinetic from dmso stock
Outline: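 Test compound in DMSO was spiked into pH 6.5 phosphate buffer (final DMSO 1 v/v %) and incubated 30 min at room temperature. A solubility range was assigned by nephelometry.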

[10] = Mouse pharmacokinetics after oral administration; format: in vivo
Outline: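 Both arms used a single oral gavage dose. Plasma arm: male Swiss outbred mice, 20 mg/kg as a suspension in 0.5% CMC, 0.5% benzyl alcohol and 0.4% Tween 80. Plasma was sampled over 24 h and measured by LC–MS. Blood arm: 10 mg/kg in 0.1% methylcellulose. Serial blood was taken 0.5–24 h, lysed with water and analysed by LC–MS/MS. Parameters came from noncompartmental analysis.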

[11] = system: P. falciparum Pf3D7^0087/N9; experiment: SCID mouse model of P. falciparum infection; format: in vivo
Outline: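 NOD-scid IL2Rγnull mice (23–36 g) engrafted with human erythrocytes were infected iv with 20 × 10^6 Pf3D7^0087/N9 parasites. Test compound in 1% methylcellulose was given by oral gavage once daily for 4 days from day 3 (10–60 mg/kg), with actual doses verified by measuring the formulations. Parasitemia was measured by FACS and blood drug by LC–MS–MS. ED90 was set on day 7.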

[12] = male, Swiss outbred, plasma, 20 mg/kg

| Structure (SMILES) | microsomal CLint ([6]; mouse, liver microsomes) [µL/min/mg] | microsomal CLint [7] [µL/min/mg] | predicted Eh (M) [6] | predicted Eh (H) [7] | solubility kinetic at 30 min [9] [µg/mL] | further results |
| --- | --- | --- | --- | --- | --- | --- |
| Cc1cc(Nc2ccc(S(F)(F)(F)(F)F)cc2)n2nc(C(C)(F)F)nc2n1 [Compound 1] | – | – | – | – | – | AUCinf [1]: 23 µM·h; CLint (M) [2]: 2.8 μL/min/mg protein; predicted Eh (M) [2]: <0.2/<0.2; kinetic solubility pH 6.5 [3]: 12.5–25 μg/mL; CLint (H) [4]: 4.3 μL/min/mg protein |
| Cc1cc(Nc2ccc(C(F)(F)F)nc2)n2nc(C(C)(F)F)nc2n1 [Compound 2] | – | – | – | – | – | log DpH7.4 [5]: 2.5; CLint (M) [2]: < 7 μL/min/mg protein; predicted Eh (M) [2]: < 0.01; kinetic solubility pH 6.5 [3]: >100 μg/mL; CLint (H) [4]: 2.2 μL/min/mg protein |
| Cc1nc(Nc2ccc(C)c(Cl)c2)c2c(C)noc2n1 [Compound 3] | 28 | 6.2 | – | – | – | CLint (M) ([6]; mouse, liver microsomes): rapidly metabolized |
| Cc1nc(NC2CCc3ccc(Cl)cc3C2)c2c(C)noc2n1 (centres unmarked) [Compound 9, N-(7-Chloro-1,2,3,4-tetrahydronaphthalen-2-yl)-3,6-dimethylisoxazolo[5,4-d]pyrimidin-4-amine] | 183 | 36 | 0.89 | 0.59 | 1.6 to 3.1 (≈ 4.87 to 9.43 µM) | fold less potent than 1 on P. falciparum parasites [8]: 2–4 fold |
| Cc1nc(NC2CCc3cc(Cl)ccc3C2)c2c(C)noc2n1 (centres unmarked) [Compound 10, N-(6-Chloro-1,2,3,4-tetrahydronaphthalen-2-yl)-3,6-dimethylisoxazolo[5,4-d]pyrimidin-4-amine] | 179 | 23 | 0.89 | 0.47 | 1.6 to 3.1 (≈ 4.87 to 9.43 µM) | – |
| Cc1nc(NC2CCc3ccc(Br)cc3C2)c2c(C)noc2n1 (centres unmarked) [Compound 11, N-(7-Bromo-1,2,3,4-tetrahydronaphthalen-2-yl)-3,6-dimethylisoxazolo[5,4-d]pyrimidin-4-amine] | 233 | 32 | 0.91 | 0.56 | < 1.6 | fold less potent than 1 on P. falciparum parasites [8]: 2–4 fold |
| Cc1nc(NC2CCc3cc(Br)ccc3C2)c2c(C)noc2n1 (centres unmarked) [Compound 12, N-(6-Bromo-1,2,3,4-tetrahydronaphthalen-2-yl)-3,6-dimethylisoxazolo[5,4-d]pyrimidin-4-amine] | 138 | 19 | 0.86 | 0.42 | < 1.6 | – |
| Cc1nc(NC2Cc3cc(F)c(F)cc3C2)c2c(C)noc2n1 [Compound 13, N-(5,6-Difluoro-2,3-dihydro-1H-inden-2-yl)-3,6-dimethylisoxazolo[5,4-d]pyrimidin-4-amine] | 143 | 17 | 0.86 | 0.39 | 3.1 to 6.3 (≈ 9.8 to 19.9 µM) | AUC(0-inf) [10, 12]: 4.2 µM·h; Cmax [10, 12]: 2100 nM; Tmax [10, 12]: 60 min |
| Cc1nc(Nc2ccc(S(F)(F)(F)(F)F)cc2)c2c(C)noc2n1 [Compound 14, 3,6-Dimethyl-N-(4-(pentafluoro-l6-sulfanyl)phenyl)isoxazolo[5,4-d]pyrimidin-4-amine] | 38 | 20 | 0.63 | 0.44 | 6.3 to 12.5 (≈ 17.2 to 34.1 µM) | ED90 (90% reduction in parasitemia) ([11]; SCID mice, oral QD for 4 days, data collected 24 h after the last dose): ~63 mg/kg; ED90 fold higher than that for 1 ([11]; same SCID model, once daily (QD) dosing, comparison with 1 from ref 26): ≥ 8 fold; AUC(0-inf) ([10]; whole blood, 10 mg/kg): 3.8 µM·h; Cmax ([10]; whole blood, 10 mg/kg): 1300 nM; Tmax ([10]; whole blood, 10 mg/kg): 45 min; fold less potent than 1 on P. falciparum parasites [8]: 2–4 fold |

Second part, led by results:

| microsomal CLint ([6]; mouse, liver microsomes) [µL/min/mg] | microsomal CLint [7] [µL/min/mg] | predicted Eh (M) [6] | predicted Eh (H) [7] | solubility kinetic at 30 min [9] [µg/mL] | Structure (SMILES) | further results |
| --- | --- | --- | --- | --- | --- | --- |
| 28 | 24 | 0.55 | 0.48 | 6.3 to 12.5 (≈ 20.4 to 40.5 µM) | Cc1nc(Nc2ccc(C(F)(F)F)cc2)c2c(C)noc2n1 [Compound 15, 3,6-Dimethyl-N-(4-(trifluoromethyl)phenyl)isoxazolo[5,4-d]pyrimidin-4-amine] | – |
| 13 | 8 | 0.36 | 0.25 | 25 to 50 (≈ 80.8 to 162 µM) | Cc1nc(Nc2ccc(C(F)(F)F)nc2)c2c(C)noc2n1 [Compound 16, 3,6-Dimethyl-N-(6-(trifluoromethyl)pyridin-3-yl)isoxazolo[5,4-d]pyrimidin-4-amine] | – |
| 328 | 26 | 0.93 | 0.5 | 1.6 to 3.1 (≈ 4.32 to 8.37 µM) | Cc1nc(NC2Cc3cc(F)c(F)cc3C2)c2c(C(F)(F)F)noc2n1 [Compound 30, N-(5,6-Difluoro-2,3-dihydro-1H-inden-2-yl)-6-methyl-3-(Trifluoromethyl)isoxazolo[5,4-d]pyrimidin-4-amine] | – |
| 76 | 13 | 0.77 | 0.33 | 1.6 to 3.1 (≈ 4.42 to 8.56 µM) | Cc1nc(Nc2ccc(C(F)(F)F)cc2)c2c(C(F)(F)F)noc2n1 [Compound 31, 6-Methyl-3-(trifluoromethyl)-N-(4-(trifluoromethyl)phenyl)isoxazolo[5,4-d]pyrimidin-4-amine] | – |
| 73 | 13 | 0.76 | 0.34 | < 1.6 | Cc1nc(Nc2ccc(S(F)(F)(F)(F)F)cc2)c2c(C(F)(F)F)noc2n1 [Compound 32, 6-Methyl-N-(4-(pentafluoro-l6-sulfanyl)phenyl)-3-(trifluoromethyl)isoxazolo[5,4-d]pyrimidin-4-amine] | – |
| 36 | 18 | 0.61 | 0.41 | 1.6 to 3.1 (≈ 4.42 to 8.56 µM) | Cc1noc2nc(C(F)(F)F)nc(Nc3ccc(C(F)(F)F)cc3)c12 [Compound 35, 3-Methyl-6-(trifluoromethyl)-N-(4-(trifluoromethyl)phenyl)isoxazolo[5,4-d]pyrimidin-4-amine] | – |
| 26 | 10 | 0.53 | 0.28 | 1.6 to 3.1 (≈ 3.81 to 7.38 µM) | Cc1noc2nc(C(F)(F)F)nc(Nc3ccc(S(F)(F)(F)(F)F)cc3)c12 [Compound 36, 3-Methyl-N-(4-(pentafluoro-l6-sulfanyl)phenyl)-6-(trifluoromethyl)isoxazolo[5,4-d]pyrimidin-4-amine] | – |
